The campaign covered roughly 2,400 compounds. About 660 (28%) were called active.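 Rule for the calls: active = mean inhibition over replicate wells above the hit cutoff set for the earlier primary screen (cut at about 29% in these data); inactive = the rest.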 Only a sample is shown.

The test system of the experiment is M18 aspartyl aminopeptidase (Plasmodium falciparum 3D7). Briefly: PfM18AAP inhibitors, malaria aminopeptidase, confirmation, biochemical, QFRET, recombinant enzyme, triplicate (AID 2170).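 Note: 0% = median of test compound wells and 100% = 2 mM ZnCl2.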 The settings on record: H-Glu-NHMec fluorogenic cleavage, at 7.35 µM, stronger effect = higher value. The method in brief: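 Test system: recombinant P. falciparum M18 aspartyl aminopeptidase; incubation: Enzyme–compound pre-incubation 30 min, substrate reaction 90 min, both 25 °C; detection: fluorescence, excitation 340 nm, emission 450 nm, read at 0 and 90 min; evaluation: percent inhibition from 0–90 min fluorescence gain, scaled between controls; benchmarks: ZnCl2 inhibitor control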
On to `O=C(Nc1ccccc1Cl)Nn1cnnc1`, for which the inhibition (commonly the drop in the measured response relative to a control, in per cent) was 65.9% (active).

Consider `S=c1[nH]c(-c2cccs2)cn1-c1ccccc1`, for which the inhibition was 39.1% (active). As for `Cc1ccc(NC(=O)c2c(NC(=O)CCC(=O)O)sc3c2CCCCC3)cc1`, the inhibition was -30.8% (inactive).

On to `O=C(Nc1cccc([N+](=O)[O-])c1)Nn1cnnc1`, for which the inhibition was 64.6% (active).

With `N#CCC(=O)N/N=C/c1ccc(SCC(=O)Nc2ccccc2)o1`, the inhibition is -37.9% (inactive). Turning to `Cc1ccc(S(=O)(=O)N/N=C\c2cc3c(cc2[N+](=O)[O-])OCO3)cc1`, the inhibition was -7.72% (inactive).

On to `CNC(=S)NNC(=O)c1ccc(N(C)C)cc1`, for which the inhibition was 12.2% (inactive). Next, `O=C(Nn1cnnc1)c1cc(Cl)ccc1Cl`: 55.1% (active); `CC1CCN(C(=O)c2ccc3c(c2)NC(=O)CN3)CC1`: -7.91% (inactive); `CC(/C=C/C1(O)C(C)CC(=O)CC1(C)C)OC1OC(CO)C(O)C(O)C1O` (stereo not drawn): 11.3% (inactive). For `CCn1ccnc1CNC(=O)CC1C(=O)NCCN1Cc1ccc(F)cc1Cl` (stereo not drawn), the inhibition was -24.5% (inactive).

On to `Cc1nccn1CC(=O)N/N=C/c1ccc(O)c(O)c1`, for which the inhibition is 58.4% (active).

`COc1cc(NC(=S)N2CCCC(C)C2)c(OC)cc1Cl` (stereo not drawn): the inhibition is -0.38% (inactive). Next, `CCOc1ccc(-n2c(O)c(/C=N/Nc3nnc(C)c(=O)[nH]3)c3ccccc3c2=O)cc1`: 12.4% (inactive); `ONC(=Nc1ccccc1)c1ccccc1Cl`: -2.39% (inactive); `Cc1cc(C)nc(NNC2=CC(=O)CC(C)(C)C2)n1`: 44.3% (active).

Regarding `Cc1c(CC(=O)N2CCN(C(=O)C3COc4ccccc4O3)CC2)c(=O)oc2c(O)c(O)ccc12` (stereo not drawn), the inhibition is 32.3% (active). As for `O=C(CSc1ncn[nH]1)Nc1nsc(-c2ccccc2)n1`, the inhibition is 14.9% (inactive).

In the case of `CCOc1cccc(/C=N/NC(=S)NCCN2CCOCC2)c1O`, the inhibition is 16.9% (inactive). The same measure for `O=C(CSc1ncn[nH]1)Nc1ccnc2ccccc12`: 8.46% (inactive). Consider `Oc1ccc(-c2csc(Nc3cccnc3)n2)cc1`, for which the inhibition is 56.6% (active). The same measure for `c1ccc(-c2ccc3c(c2)NC(C2Nc4cc(-c5ccccc5)ccc4O2)O3)cc1` (stereo not drawn): -52.4% (inactive); for `COc1ccc2c(c1)C(C)=CC(C)(C)N2C(=O)Nc1ccccc1`: -22.9% (inactive); for `Cc1ccsc1/C=N/Nc1ccc(Cl)nn1`: -14.8% (inactive).

For the compound `NC(=S)N/N=C/c1coc2cc(Cl)ccc2c1=O`, the inhibition is -23.6% (inactive). For `CCN(CC)c1ccc(NC(=O)CCc2nnc3ccc(N4CCCCC4)nn23)c(C)c1`, the inhibition is -12.9% (inactive). Take `CCN(CC)c1ccc(/C=N/Nc2nc(C)cc(C)n2)c(O)c1`: the inhibition was 16.4% (inactive).

Take `Cc1nc2ccc(S(=O)(=O)NCC(=O)O)cc2s1`: the inhibition was 12.5% (inactive).

Consider `COc1cc(/C=C2/C(=O)NN(c3cccc(Cl)c3)C2=O)cc(Br)c1O`, for which the inhibition is 12.9% (inactive). For `O=C(COc1ccc([N+](=O)[O-])cc1Cl)Nn1cnnc1`, the inhibition was 36.8% (active). As to `COc1ccc(OCc2nnc3n2N=C(c2ccccc2)C(CC(=O)O)S3)cc1` (stereo not drawn), the inhibition is 40.8% (active).

In the case of `O=C(Oc1ccc(Br)cc1C(=S)N1CCOCC1)c1cccc([N+](=O)[O-])c1`, the inhibition is -27.5% (inactive).

Turning to `O=C(CSc1ncn[nH]1)Nc1nc(-c2cccc([N+](=O)[O-])c2)cs1`, the inhibition is 36.5% (active). On to `NC(=O)c1c(Nc2nc3c(F)cccc3s2)sc2c1CCCC2`, for which the inhibition is -18.3% (inactive). In the case of `COc1cccc2cc(-c3cc(=O)oc4cc(C)c(O)cc34)oc12`, the inhibition is -27.8% (inactive). The same measure for `Cc1nnc(SCC(=O)Nn2cnnc2)s1`: 29.1% (active). As for `Oc1c(C(c2ccco2)N2CCC3(CC2)OCCO3)sc2ncnn12` (stereo not drawn), the inhibition is -4.87% (inactive). On to `O=C(O)c1cccc(NC(=S)N/N=C/c2c[nH]c3ccccc23)c1`, for which the inhibition was 3.61% (inactive). Next, `O=c1nc(N/N=C/c2ccco2)cn[nH]1`: 18.9% (inactive). In the case of `CCn1c(CNS(=O)(=O)c2ccc(Cl)cc2)n[nH]c1=S`, the inhibition was -0.52% (inactive). For `CCCc1nc2ccccc2c(=O)n1/N=C/c1ccc(O)c(O)c1`, the inhibition is 28.4% (active). `Cc1onc(-c2ccccc2)c1C(=O)NNC(=S)NC(=O)c1ccc(F)cc1`: the inhibition is -38.8% (inactive). Turning to `Cc1cc2nc3c(=O)n(Cc4ccccc4)c(=O)[nH]c3nc2cc1N`, the inhibition is 7.01% (inactive).

Turning to `S=c1[nH]nc2c3c4c(sc3ncn12)CCCC4`, the inhibition is -11.8% (inactive). Take `O=C(NNC(=O)c1ccco1)Nc1ccccc1`: the inhibition is 17.1% (inactive).

Take `Oc1ccc(/C=N/Nc2ccc(C(F)(F)F)cn2)cc1O`: the inhibition is 6.58% (inactive). Take `O=C(CN1CCN(c2ccc(O)cc2)CC1)Nc1ccc(-c2ccccc2)cc1`: the inhibition is -14.9% (inactive). For `COc1cc(/C=N/Nc2nn3cnnc3c3ccccc23)cc(OC)c1OC`, the inhibition is -33.8% (inactive). The same measure for `ClC1(Cl)CC1CSc1ncn[nH]1` (stereo not drawn): 11.5% (inactive); for `NC(=O)C1CCN(C(=O)/C(=C/c2ccco2)NC(=O)c2ccccc2)CC1`: -45.2% (inactive); for `Oc1cccc(/C=N/Nc2ccc(Cl)nn2)c1O`: 20.8% (inactive). As to `CC(OC(=O)c1ccc2noc(-c3ccccc3)c2c1)C(N)=O` (stereo not drawn), the inhibition is -28.2% (inactive). The same measure for `Cc1cc(C)nc(Nc2ncn[nH]2)n1`: 71.7% (active); for `CC(C)C1N=C2c3ccccc3N=C(SCC(=O)c3ccc(O)c(O)c3)N2C1=O` (stereo not drawn): 39% (active); for `Cc1cc(/C=N/Nc2ccc([N+](=O)[O-])cn2)c(C)n1-c1cccc(C(=O)O)c1`: -23.4% (inactive). Next, `CCN(CC)c1ccc2oc(=O)c(C)nc2c1`: 27.1% (inactive); `NC(=O)c1c(NC(=O)CSc2nnc(-c3ccco3)n2N)sc2c1CCCC2`: -70.9% (inactive).

On to `Cc1ccnc(-n2sc3ccccc3c2=O)n1`, for which the inhibition was 28.8% (active). In the case of `Cc1cccc(NC(=O)c2sc3nc(N4CCOCC4)c4c(c3c2N)CCCC4)c1`, the inhibition is 3.82% (inactive). The same measure for `O=S(=O)(c1ccc(NC(=S)NN=C(C2CC2)C2CC2)cc1)N1CCOCC1`: 14.8% (inactive); for `CC(=O)c1ccc(NC(=O)CCc2nnc3ccc(NCc4ccco4)nn23)cc1`: -28.5% (inactive); for `c1ccc2sc(NN=C3CCCC3)nc2c1`: -44.4% (inactive). Regarding `CC(=O)N(c1ccc2oc(=O)sc2c1)S(=O)(=O)c1ccc(C)cc1`, the inhibition was -21.7% (inactive).

In the case of `OCCN1CCN(C(=S)c2ccc(-c3ccccc3)cc2)CC1`, the inhibition is 14.5% (inactive).

Take `CC(C)c1ccc(NC(=S)NNc2ccc(Cl)c(C(=O)O)c2)cc1`: the inhibition is -43.7% (inactive). On to `Cc1cc2c(C)nc(N/N=C/c3ccccc3)nc2o1`, for which the inhibition is -42.8% (inactive).

In the case of `CNC(=O)c1c(NC(NC(=O)c2ccco2)C(=O)c2ccc(Cl)cc2)sc2c1CCCC2` (stereo not drawn), the inhibition is -18.7% (inactive).

In the case of `CC/C(C)=N/Nc1nc2sc3c(c2c(=O)[nH]1)CC(C)(C)OC3`, the inhibition is 9.57% (inactive).

As for `COc1ccc(/C=N/Nc2nc3ccccc3o2)cc1OC`, the inhibition was -38.4% (inactive). The same measure for `CCOC(=O)NNc1cc(C(F)(F)F)ccn1`: 28.2% (active); for `CN(C)c1ccc(C(CC(=O)O)C(=O)O)cc1` (stereo not drawn): -38.2% (inactive); for `CCN(CC)S(=O)(=O)c1cc([N+](=O)[O-])ccc1NNC(=O)Nc1ccccc1`: 25.9% (inactive). `Cc1csc(NC(=O)NC2(C(F)(F)F)Oc3ccccc3O2)n1`: the inhibition was 68.6% (active).

For `COc1ccc(N/C=C(\C2OC(=O)c3ccccc32)[N+](=O)[O-])cc1` (stereo not drawn), the inhibition is -36.7% (inactive).

With `O=C(CSC(=S)N1CCOCC1)c1cc(Br)cc(Br)c1O`, the inhibition was -45.7% (inactive).

On to `COc1cc(/C=N\Nc2ccc([N+](=O)[O-])cn2)ccc1OCC(=O)O`, for which the inhibition is -18% (inactive).

In the case of `O=C(Cn1c[n+](CC(=O)c2ccc([N+](=O)[O-])cc2)cn1)c1ccc([N+](=O)[O-])cc1`, the inhibition is 14% (inactive). Consider `CC(C)(C)NC(=O)C(c1ccncc1)N(C(=O)CNC(=O)c1ccco1)c1ccc2c(c1)OCO2` (stereo not drawn), for which the inhibition was -44.5% (inactive).

Turning to `COc1ccccc1-c1nnc(SCC(=O)Nc2cc(C)on2)o1`, the inhibition was -49.2% (inactive).

In the case of `Cc1ccc(-c2noc(CC(c3ccccc3)c3ccccc3)n2)cc1`, the inhibition is -39.5% (inactive). Consider `Oc1ccc(N2CCN(C(=S)NCc3ccccc3)CC2)cc1`, for which the inhibition is -12.9% (inactive). The same measure for `CC1(C)CC(=O)C/C(=N\NC(=O)c2cccs2)C1`: 3.68% (inactive); for `COc1ccc(OCc2n[nH]c(=S)n2N)cc1`: 20.3% (inactive).

On to `Cc1nc2nc[nH]n2c(=O)c1C/C=C/c1ccccc1`, for which the inhibition was 50.7% (active). Next, `O=[N+]([O-])c1ccc(N2CCN(c3ccc(O)cc3)CC2)c(Cl)c1`: -3.08% (inactive). Turning to `Cc1ccc(-c2ccc(/C=C(\C#N)C(N)=S)o2)c([N+](=O)[O-])c1`, the inhibition was -32.7% (inactive). For the compound `CSc1n[nH]c(=S)n1N`, the inhibition was -12.7% (inactive). As to `O=C(CC(n1cncn1)C(Cl)(Cl)Cl)c1ccc([N+](=O)[O-])cc1` (stereo not drawn), the inhibition is -9.53% (inactive). As for `Cc1ccc(C)c(NC(=O)NNC(=O)c2ccc3ccccc3c2O)c1`, the inhibition is 4.3% (inactive). As for `O=C1CCCCN1CCCC(=O)N1CCCC(Nc2ccc(F)cc2)C1` (stereo not drawn), the inhibition was -33.7% (inactive). As to `Cn1c(=O)[nH]c(=O)c2c1[nH]c(=S)n2Cc1ccccc1`, the inhibition is 6.35% (inactive).

In the case of `COc1cc(Br)cc(/C=N/c2ncn[nH]2)c1O`, the inhibition was 62.9% (active).

Consider `COc1cc(/C=N/NC(=S)Nc2cccnc2)cc(OC)c1O`, for which the inhibition was 35.5% (active). Consider `CC(C)(C)C(=O)OCc1nc(-c2ccc(O)c(O)c2)cs1`, for which the inhibition is 53.5% (active). `c1ccc2c(c1)OCC(c1nn3cnnc3s1)O2` (stereo not drawn): the inhibition is -28.2% (inactive). `O=C(O)CCn1c(O)c(C=C2N=c3ccccc3=N2)sc1=S`: the inhibition is -42.5% (inactive).

On to `Cc1cc([N+](=O)[O-])c(-c2ccc(/C=N/n3cnnc3)o2)cc1Cl`, for which the inhibition was 10.6% (inactive). The same measure for `Cn1c(SCC(=O)N/N=C/c2ccc(O)c(O)c2)nc2ccccc21`: 50.9% (active); for `CCN1/C(=C/C(=S)Nc2ccccc2)Sc2ccccc21`: 0.1% (inactive). The same measure for `CCOCCCNC(=O)c1ccc(CS(=O)(=O)c2cccc(C(F)(F)F)c2)o1`: -29.5% (inactive); for `COc1cc(S(=O)(=O)Nc2ncn[nH]2)ccc1Cl`: 34.1% (active); for `COc1c(O)ccc2c1CN1CCc3cc4c(cc3C1C2)OCO4` (stereo not drawn): 9.45% (inactive). Next, `COc1ccc(OC)c(Nc2nc(-c3ccc(O)c(O)c3)cs2)c1`: 42.4% (active). Consider `Cc1ccc2nc(-c3cccc(Br)c3)cc(C(=O)Nn3cnnc3)c2c1`, for which the inhibition was 63.4% (active).

`CCOc1ccc(C2C3=C(CCCC3=O)N(CC(=O)O)C3=C2C(=O)CCC3)cc1`: the inhibition was -43.7% (inactive). Next, `Cc1cc(-c2ccc(/C=N/n3cnnc3)o2)c([N+](=O)[O-])cc1C`: 0.8% (inactive). In the case of `O=C(CN1CCN(S(=O)(=O)c2cc(Cl)ccc2Cl)CC1)c1ccc(O)c(O)c1`, the inhibition is 31.5% (active).

With `Oc1ccc(/C=N/NC2=NCCCCC2)c(O)c1`, the inhibition was 41.8% (active). As to `Cc1ccc(Cl)cc1-c1ccc(/C=N/n2cnnc2)o1`, the inhibition is -18.6% (inactive).

Regarding `O=C(N/N=C/c1ccc(O)c(O)c1)C1c2ccccc2Oc2ccccc21`, the inhibition was 37.3% (active). On to `CC(C)(C)c1nnc(N/N=C/c2ccc(O)cc2)n(N)c1=O`, for which the inhibition is -22.7% (inactive). As to `Cn1sc(=O)c2cc(S(=O)(=O)NC3CC3)ccc21`, the inhibition was -11.8% (inactive). As to `O=C(CO/N=C/c1ccccc1O)NNC(=O)c1ccccc1Cl`, the inhibition is 42.3% (active).

These data come from PubChem BioAssay AID2170 (The Scripps Research Institute Molecular Screening Center, 2009).
